Legend:
[1] = target: T1, Trace amine-associated receptor 1 (Mus musculus, UniProt Q923Y8); test: Antagonist activity at mouse TAAR1 assessed as reversal of endogenous beta-PEA effect; format: functional
How it was run: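 Mouse TAAR1 antagonist dose–response run as an in vitro cAMP functional assay. Efficacy is the reversal of the effect of the endogenous agonist β-PEA, with 100% efficacy defined as 0% min% stim. Values are averages of at least two independent experiments.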

[2] = target: Trace amine-associated receptor 1 (Mus musculus) (UniProt Q923Y8); test: Antagonist activity at mouse TAAR1 assessed as residual stimulation by in vitro cAMP functional assay relative to control; design: concentration or dose not given beside the values
How it was run: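 Mouse TAAR1 in vitro cAMP functional assay using the endogenous agonist β-PEA. The read-out is the residual β-PEA stimulation remaining at the maximum test-compound concentration. Values are averages of at least two independent experiments.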

[3] = target: T1, Trace amine-associated receptor 1; test: Inhibition of mouse TAAR1
[4] = Intrinsic clearance in mouse liver microsomes measured per mg of protein; format: ADME, Microsome
How it was run: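 Intrinsic clearance from in vitro incubation of compound with mouse liver microsomes, expressed per mg microsomal protein.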

[5] = Aqueous solubility of the compound; format: physicochemical; conditions: buffer
[6] = target: T2, Trace amine-associated receptor 1 (Homo sapiens, UniProt Q96RJ0); test: Inhibition of human TAAR1
T2 sequence (Q96RJ0 whole entry): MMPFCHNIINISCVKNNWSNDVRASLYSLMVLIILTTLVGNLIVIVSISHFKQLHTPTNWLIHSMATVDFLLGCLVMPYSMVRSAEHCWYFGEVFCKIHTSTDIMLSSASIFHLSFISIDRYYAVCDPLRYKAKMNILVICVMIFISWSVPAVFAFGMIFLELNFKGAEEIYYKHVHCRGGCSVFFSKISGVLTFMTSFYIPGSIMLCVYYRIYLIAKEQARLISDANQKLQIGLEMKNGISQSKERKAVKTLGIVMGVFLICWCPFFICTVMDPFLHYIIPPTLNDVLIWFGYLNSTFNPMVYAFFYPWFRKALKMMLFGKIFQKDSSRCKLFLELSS
How it was run: (§1)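 In vitro cAMP functional assay with antagonism read as reversal of the response to the endogenous agonist beta-PEA. Efficacy was scaled so that 100% equals 0% minimum stimulation. Residual beta-PEA stimulation was taken at the highest test-compound concentration. Values are means of at least two independent experiments, with duplicates typically within a twofold margin.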

Liver microsomes = test: Intrinsic clearance in human liver microsomes measured per mg of protein; format: ADME, Microsome
How it was run: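 In vitro incubation with human liver microsomes. Intrinsic clearance is expressed per mg microsomal protein per minute.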

[7] = target: T2, Trace amine-associated receptor 1; test: Antagonist activity at human TAAR1 assessed as reversal of endogenous beta-PEA effect; format: functional; how it was run: as §1
[8] = target: Trace amine-associated receptor 1 (Rattus norvegicus, UniProt Q923Y9); test: Inhibition of rat TAAR1; how it was run: as §1
[9] = Lipophilicity, log D of the compound; format: physicochemical; conditions: octanol/water

Trace amine-associated receptor 1 (Mus musculus), sequence (Q923Y8 whole entry): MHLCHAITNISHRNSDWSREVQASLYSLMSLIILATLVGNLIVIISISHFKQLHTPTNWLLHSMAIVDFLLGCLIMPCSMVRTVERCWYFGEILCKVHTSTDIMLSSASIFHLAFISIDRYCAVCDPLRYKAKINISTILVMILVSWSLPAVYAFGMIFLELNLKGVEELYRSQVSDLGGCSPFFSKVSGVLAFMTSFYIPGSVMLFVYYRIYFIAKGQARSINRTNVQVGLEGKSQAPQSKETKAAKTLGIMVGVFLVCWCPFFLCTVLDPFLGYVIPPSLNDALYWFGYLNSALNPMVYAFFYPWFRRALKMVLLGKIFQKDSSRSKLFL
T1 sequence (Q923Y8 whole entry): as above
Trace amine-associated receptor 1 (Rattus norvegicus, UniProt Q923Y9), sequence (Q923Y9 whole entry): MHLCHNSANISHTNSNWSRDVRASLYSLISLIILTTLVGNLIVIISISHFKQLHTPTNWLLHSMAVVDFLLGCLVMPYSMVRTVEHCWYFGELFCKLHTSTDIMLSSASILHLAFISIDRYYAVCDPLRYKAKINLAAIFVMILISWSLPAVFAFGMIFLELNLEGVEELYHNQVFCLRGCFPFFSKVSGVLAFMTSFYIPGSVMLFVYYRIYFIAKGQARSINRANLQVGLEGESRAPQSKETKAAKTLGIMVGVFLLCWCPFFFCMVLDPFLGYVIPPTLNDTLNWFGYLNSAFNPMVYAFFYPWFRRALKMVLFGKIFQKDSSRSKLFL

SMILES	IC50 [1]	Activity [2]	Ki [3]	other results
O=C(Nc1cccc(Oc2ccccc2)c1)c1ccc(N2CCCC2)c(C(F)(F)F)c1	–	–	82 nM	–
COc1cccc(NC(=O)c2ccc(Cl)c(Cl)c2)c1	–	–	25 nM	–
COc1cccc(NC(=O)c2cccc([N+](=O)[O-])c2)c1	665 nM	0%	189 nM	–
O=C(Nc1cccc(Cl)c1)c1ccc(N2CCCC2)c(C(F)(F)F)c1	245 nM	0%	–	–
CCCNc1ccc(C(=O)Nc2cccc(OC)c2)cc1[N+](=O)[O-]	13 nM	14%	–	–
COc1cccc(NC(=O)c2ccc(NCc3ccccc3)c([N+](=O)[O-])c2)c1	14 nM	3%	–	–
COc1cccc(NC(=O)c2ccc(N3CCCC3)c(C(F)(F)F)c2)c1	67 nM	0%	3 nM	clearance [4]: 341 µL/min/mg
O=C(Nc1cccc(OC(F)(F)C(F)F)c1)c1ccc(N2CCCC2)c(C(F)(F)F)c1	364 nM	0%	–	–
COc1cccc(NC(=O)c2ccc(Nc3ccccc3)c([N+](=O)[O-])c2)c1	175 nM	0%	–	–
CC(=O)c1cccc(NC(=O)c2ccc(N3CCCC3)c(C(F)(F)F)c2)c1	120 nM	0%	–	–
COc1cccc(NC(=O)c2ccc(F)c(C(C)=O)c2)c1	–	–	139 nM	–
O=C(Nc1cccc(OC(F)F)c1)c1ccc(N2CCCC2)c(C(F)(F)F)c1	187 nM	0%	–	–
COc1cccc(NC(=O)c2ccc(F)c(C#N)c2)c1	–	–	149 nM	–
COc1cccc(NC(=O)c2ccc(F)c(OC(F)(F)F)c2)c1	–	–	138 nM	–
COc1cccc(NC(=O)c2ccc(F)c(C)c2)c1	–	–	1580 nM	–
CCc1cccc(NC(=O)c2ccc(N3CCCC3)c(C(F)(F)F)c2)c1	470 nM	0%	–	–
O=C(Nc1cccc(OC(F)(F)F)c1)c1ccc(N2CCCC2)c(C(F)(F)F)c1	–	–	101 nM	–
COc1cccc(NC(=O)c2ccc(S(=O)(=O)N3CC(C)CC(C)C3)c(F)c2)c1 (racemic)	6 nM	28%	4 nM	solubility [5]: < 1 µg/mL; Ki [6]: > 20000 nM; clearance (Liver microsomes): 538 µL/min/mg; IC50 [7]: > 10000 nM; clearance [4]: 1700 µL/min/mg; Ki [8]: 1390 nM
O=C(Nc1cccc(F)c1)c1ccc(N2CCCC2)c(C(F)(F)F)c1	20 nM	0%	–	–
COc1cccc(NC(=O)c2cnc(N3CCC(C)CC3)c(C(F)(F)F)c2)c1	–	–	–	logD [9]: > 4; clearance [4]: 107 µL/min/mg
O=C(Nc1cccc(Br)c1)c1ccc(N2CCCC2)c(C(F)(F)F)c1	568 nM	0%	–	–
COc1cccc(NC(=O)c2ccc(F)c(S(N)(=O)=O)c2)c1	–	–	7430 nM	–
COc1cccc(NC(=O)c2ccc(F)c(S(=O)(=O)N3CCCCC3)c2)c1	–	–	694 nM	–
COc1cccc(NC(=O)c2cccc(S(C)(=O)=O)c2)c1	–	–	6000 nM	–
COc1cccc(NC(=O)c2ccc(F)c(F)c2)c1	–	–	229 nM	–
Cc1cccc(NC(=O)c2ccc(N3CCCC3)c(C(F)(F)F)c2)c1	70 nM	0%	–	–
CC(C)Oc1cccc(NC(=O)c2ccc(N3CCCC3)c(C(F)(F)F)c2)c1	27 nM	0%	4 nM	–
COc1cccc(NC(=O)c2cnc(N3CCCC3)c(C(F)(F)F)c2)c1	–	–	–	clearance [4]: 321 µL/min/mg

More lines, main results first:

IC50 [1]	Activity [2]	Ki [3]	SMILES	other results
12 nM	0%	–	COc1cccc(NC(=O)c2ccc(Cl)c([N+](=O)[O-])c2)c1	–
200 nM	9%	–	COc1cccc(NC(=O)c2ccc(N3CCC3)c([N+](=O)[O-])c2)c1	–
–	–	164 nM	COc1cccc(NC(=O)c2ccc(N3CCN(C)CC3)c([N+](=O)[O-])c2)c1	–
–	–	262 nM	COc1cccc(NC(=O)c2ccc(-n3cccn3)c([N+](=O)[O-])c2)c1	–
19 nM	0%	–	COc1cccc(NC(=O)c2ccc(N3CCCCC3)c([N+](=O)[O-])c2)c1	–
–	–	1920 nM	COc1cccc(NC(=O)c2ccc(N)c([N+](=O)[O-])c2)c1	–
43 nM	0%	–	COc1cccc(NC(=O)c2ccc(Br)c([N+](=O)[O-])c2)c1	–
75 nM	23%	–	CCNc1ccc(C(=O)Nc2cccc(OC)c2)cc1[N+](=O)[O-]	–
142 nM	0%	–	COc1cccc(NC(=O)c2ccc(NC(C)C)c([N+](=O)[O-])c2)c1	–
79 nM	0%	103 nM	COc1cccc(NC(=O)c2ccc(N3CCOCC3)c([N+](=O)[O-])c2)c1	logD [9]: 2.7; clearance [4]: 18 µL/min/mg
60 nM	0%	–	COc1cccc(NC(=O)c2ccc(N3CCC(C)CC3)c([N+](=O)[O-])c2)c1	solubility [5]: < 1 µg/mL; Ki [6]: > 20000 nM; clearance (Liver microsomes): 154 µL/min/mg; IC50 [7]: 3790 nM; logD [9]: > 3; clearance [4]: 396 µL/min/mg
17 nM	0%	–	COc1cccc(NC(=O)c2ccc(N3CCCC3)c([N+](=O)[O-])c2)c1	–

From ChEMBL document CHEMBL1667822, “Selective antagonists of mouse trace amine-associated receptor 1 (mTAAR1): discovery of EPPTB (RO5212773)” (Bioorg Med Chem Lett, 2011)
